# ChEMBL document CHEMBL2163244, “Structure-guided design, synthesis and biological evaluation of novel DNA ligase inhibitors with in vitro and in vivo anti-staphylococcal activity” (Bioorg Med Chem Lett, 2012)
# The source made the active and inactive calls. No cut-off for these calls is given here.
# What was measured:
# [1] = Inhibition of Streptococcus pneumoniae NAD-dependent DNA ligase assessed as equilibrium dissociation constant
# [2] = test system: Haemophilus influenzae; experiment: Antibacterial activity against wild type Haemophilus influenzae A921 by CLSI dilution method; assay type: functional
# [3] = test system: Staphylococcus aureus; experiment: Antibacterial activity against wild type Staphylococcus aureus ATCC 29213 by CLSI dilution method; assay type: functional
# [4] = test system: Escherichia coli; experiment: Antibacterial activity against tolC/rfaC-deficient Escherichia coli; assay type: functional
# [5] = Inhibition of Escherichia coli NAD-dependent DNA ligase
# [6] = molecular target: DNA ligase 1 (Homo sapiens) (UniProt P18858); experiment: Inhibition of human DNA Ligase 1
# [7] = molecular target: T1, Dihydrofolate reductase (Homo sapiens) (UniProt P00374); experiment: Inhibition of human DHFR
# T1 sequence (whole entry): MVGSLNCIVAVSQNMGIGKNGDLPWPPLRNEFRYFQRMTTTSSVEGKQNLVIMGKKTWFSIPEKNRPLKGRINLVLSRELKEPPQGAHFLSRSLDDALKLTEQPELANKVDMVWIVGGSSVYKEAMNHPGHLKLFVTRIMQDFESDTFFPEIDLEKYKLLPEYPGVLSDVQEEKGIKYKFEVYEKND
# [8] = test system: Escherichia coli; experiment: Antibacterial activity against tolC/rfaC-deficient Escherichia coli harboring ligA251 mutant; assay type: functional
# Outline: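 MIC read-out. The E. coli strain carries only the ligA251 allele (L15F exchange), which gives more than 20-fold reduced ligation activity and sensitizes it to LigA inhibitors.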
# [9] = test system: Streptococcus pneumoniae; experiment: Antibacterial activity against wild type Streptococcus pneumoniae A-216 by CLSI dilution method; assay type: functional
# [10] = test system: Moraxella catarrhalis; experiment: Antibacterial activity against Moraxella catarrhalis A894 by CLSI dilution method; assay type: functional
# [11] = test system: Rattus norvegicus; experiment: fAUC (0 to 24 hrs) in rat at 1 mg/kg, po; assay type: ADME, organism-based; design: dose 1 mg/kg, route oral; conditions: in vivo
# [12] = test system: Acinetobacter baumannii; experiment: Antibacterial activity against Acinetobacter baumannii T6474 by CLSI dilution method; assay type: functional
# [13] = test system: Staphylococcus aureus; experiment: Antibacterial activity against Staphylococcus aureus ATCC 25923 by CLSI dilution method; assay type: functional
# [14] = Intrinsic clearance in rat hepatocytes measured per 10^6 cells; assay type: ADME, cell-based, Hepatocyte; conditions: read-out: CLH
# [15] = AUC (0 to 24 hrs) in mouse at 10 mg/kg, sc; assay type: ADME, organism-based; design: time < 24 hr, dose 10 mg/kg, route subcutaneous; conditions: plasma
# [16] = Fraction unbound in mouse plasma at 10 mg/kg, sc; assay type: ADME, organism-based; design: dose 10 mg/kg, route subcutaneous
# [17] = test system: Pseudomonas aeruginosa; experiment: Antibacterial activity against Pseudomonas aeruginosa ATCC 27853 by CLSI dilution method; assay type: functional
# [18] = Cmax in mouse at 10 mg/kg, sc; assay type: ADME, organism-based; design: dose 10 mg/kg, route subcutaneous; conditions: in vivo
# [19] = Cmax in rat at 1 mg/kg, po; assay type: ADME, organism-based; design: dose 1 mg/kg, route oral; conditions: in vivo
# [20] = test system: Clostridioides difficile; experiment: Antibacterial activity against Clostridium difficile ATCC A1148 by CLSI dilution method; assay type: functional
# [21] = molecular target: Cytochrome P450 2D6 (Homo sapiens, UniProt P10635); experiment: Inhibition of human CYP2D6; assay type: ADME
# [22] = Terminal half life in rat at 0.1 mg/kg, iv and 1 mg/kg, po; assay type: ADME, organism-based; conditions: in vivo, read-out: beta t1/2 (converted)
# [23] = test system: Escherichia coli; experiment: Antibacterial activity against Escherichia coli ATCC 25922 by CLSI dilution method; assay type: functional
# [24] = test system: Staphylococcus aureus; experiment: Antibacterial activity against Staphylococcus aureus A798 by CLSI dilution method; assay type: functional
# [25] = test system: Streptococcus pneumoniae; experiment: Antibacterial activity against Streptococcus pneumoniae ATCC 49619 by CLSI dilution method; assay type: functional
# [26] = Oral bioavailability in rat at 1 mg/kg; assay type: ADME, organism-based; conditions: in vivo
# [27] = Intrinsic clearance in rat liver microsomes; assay type: ADME, Microsome; conditions: read-out: CLH
# [28] = test system: Klebsiella pneumoniae; experiment: Antibacterial activity against Klebsiella pneumoniae T6474 by CLSI dilution method; assay type: functional
# [29] = test system: Enterococcus faecalis; experiment: Antibacterial activity against Enterococcus faecalis ATCC 29212 by CLSI dilution method; assay type: functional
# [30] = molecular target: Cytochrome P450 3A4 (Homo sapiens, UniProt P08684); experiment: Inhibition of human CYP3A4; assay type: ADME
# [31] = test system: Staphylococcus aureus; experiment: Antibacterial activity against Staphylococcus aureus ATCC 25923 by CLSI dilution method in presence of 50% human serum; assay type: functional
# Outline: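 MIC determined in the presence of 50% human serum.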
# [32] = test system: Saccharomyces cerevisiae; experiment: Antifungal activity against Saccharomyces cerevisiae A136 expressing ATP-dependent DNA ligase by CLSI dilution method; assay type: functional
# [33] = Selectivity ratio of IC50 for Streptococcus pneumoniae NAD-dependent DNA ligase to IC50 for Staphylococcus aureus NAD-dependent DNA ligase
# [34] = test system: Rattus norvegicus; experiment: fAUC (0 to infinity) in rat at 0.1 mg/kg, iv; assay type: ADME, organism-based; design: dose 0.1 mg/kg, route intravenous; conditions: in vivo
# Outline: (§1)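 Rat intravenous PK: 0.1 mg/kg dose in 5% DMSO/28.5% HPBCD in water. Total plasma clearance is in mL/min/kg. Volume of distribution at steady state is in L/kg.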
# [35] = AUC (0 to infinity) in rat at 0.1 mg/kg, iv; assay type: ADME, organism-based; design: time infinity, dose 0.1 mg/kg, route intravenous; conditions: plasma; outline: as §1
# [36] = test system: Enterococcus faecium; experiment: Antibacterial activity against Enterococcus faecium A949 by CLSI dilution method; assay type: functional
# [37] = AUC (0 to 24 hrs) in rat at 1 mg/kg, po; assay type: ADME, organism-based; design: time < 24 hr, dose 1 mg/kg, route oral; conditions: plasma
# [38] = Fraction unbound in rat plasma at 0.1 mg/kg, iv and 1 mg/kg, po; assay type: ADME, organism-based
# [39] = test system: Staphylococcus aureus; experiment: Antibacterial activity against […]-sensitive Staphylococcus aureus DM 11823; assay type: functional
# [40] = Volume of distribution at steady state in rat at 0.1 mg/kg, iv and 1 mg/kg, po; assay type: ADME, organism-based; conditions: in vivo, read-out: Vdss; outline: as §1
# [41] = Terminal half life in mouse at 10 mg/kg, sc; assay type: ADME, organism-based; design: dose 10 mg/kg, route subcutaneous; conditions: in vivo, read-out: beta t1/2 (converted)
# [42] = test system: Staphylococcus aureus; experiment: Bacteriostatic activity against […]-sensitive Staphylococcus aureus DM 11823 in mouse neutropenic thigh infection model at 100 mg/kg, sc administered 2 hrs post infection measured after 24 hrs; assay type: functional, organism-based; design: dose 100 mg/kg
# Outline: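 Neutropenic murine thigh infection with a quinolone-sensitive laboratory descendant of S. aureus DSM 11823. Inoculum 2×10^3 cfu given i.m. Compound given once at 100 mg/kg s.c., 2 h post-infection, in 5% DMSO/15% Solutol HS15 in water. Bacterial burden assessed 24 h after infection.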
# [43] = Total plasma clearance in rat at 0.1 mg/kg, iv and 1 mg/kg, po; assay type: ADME, organism-based; outline: as §1
# [44] = molecular target: Cytochrome P450 2C9 (Homo sapiens, UniProt P11712); experiment: Inhibition of human CYP2C9; assay type: ADME
# Chain of Cytochrome P450 2C9 (P11712 whole entry): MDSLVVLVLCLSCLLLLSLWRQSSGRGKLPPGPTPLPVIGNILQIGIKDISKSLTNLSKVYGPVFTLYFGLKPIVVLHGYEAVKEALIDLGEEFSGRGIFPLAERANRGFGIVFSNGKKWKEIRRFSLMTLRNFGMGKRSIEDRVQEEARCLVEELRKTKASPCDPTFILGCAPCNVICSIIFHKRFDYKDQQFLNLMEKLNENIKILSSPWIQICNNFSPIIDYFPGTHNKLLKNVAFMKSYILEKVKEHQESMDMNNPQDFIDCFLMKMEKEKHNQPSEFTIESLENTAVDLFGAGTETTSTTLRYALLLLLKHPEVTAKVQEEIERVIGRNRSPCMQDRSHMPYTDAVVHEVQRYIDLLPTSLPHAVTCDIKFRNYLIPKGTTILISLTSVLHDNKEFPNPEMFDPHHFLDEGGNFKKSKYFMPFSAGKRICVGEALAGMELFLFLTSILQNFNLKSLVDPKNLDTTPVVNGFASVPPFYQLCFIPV
# Chain of DNA ligase 1 (Homo sapiens) (P18858 whole entry): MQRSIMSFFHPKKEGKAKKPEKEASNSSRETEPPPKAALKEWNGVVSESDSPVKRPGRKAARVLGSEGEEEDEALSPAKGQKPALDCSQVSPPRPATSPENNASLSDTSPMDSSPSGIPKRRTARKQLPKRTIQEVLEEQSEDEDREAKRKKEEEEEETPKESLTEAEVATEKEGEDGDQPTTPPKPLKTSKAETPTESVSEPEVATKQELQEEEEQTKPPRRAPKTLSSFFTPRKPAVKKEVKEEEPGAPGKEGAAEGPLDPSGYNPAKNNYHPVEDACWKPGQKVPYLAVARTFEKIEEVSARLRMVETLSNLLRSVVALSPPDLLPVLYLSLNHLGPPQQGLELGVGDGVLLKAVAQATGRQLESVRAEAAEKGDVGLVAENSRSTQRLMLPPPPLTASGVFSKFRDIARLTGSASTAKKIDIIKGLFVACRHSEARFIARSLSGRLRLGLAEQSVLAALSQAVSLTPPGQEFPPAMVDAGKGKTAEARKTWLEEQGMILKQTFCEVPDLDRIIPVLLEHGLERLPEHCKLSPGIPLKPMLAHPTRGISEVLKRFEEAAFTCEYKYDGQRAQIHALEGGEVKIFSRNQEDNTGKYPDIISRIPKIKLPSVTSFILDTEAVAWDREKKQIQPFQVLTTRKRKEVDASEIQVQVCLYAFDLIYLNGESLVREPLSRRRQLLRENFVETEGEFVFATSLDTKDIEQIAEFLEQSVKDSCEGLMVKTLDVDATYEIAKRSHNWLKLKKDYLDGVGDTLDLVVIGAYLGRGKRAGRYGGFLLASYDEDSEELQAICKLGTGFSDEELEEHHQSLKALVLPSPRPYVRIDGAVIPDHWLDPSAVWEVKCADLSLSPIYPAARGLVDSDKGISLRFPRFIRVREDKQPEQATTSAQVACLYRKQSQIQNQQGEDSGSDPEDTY
# Chain of Cytochrome P450 3A4 (P08684 whole entry): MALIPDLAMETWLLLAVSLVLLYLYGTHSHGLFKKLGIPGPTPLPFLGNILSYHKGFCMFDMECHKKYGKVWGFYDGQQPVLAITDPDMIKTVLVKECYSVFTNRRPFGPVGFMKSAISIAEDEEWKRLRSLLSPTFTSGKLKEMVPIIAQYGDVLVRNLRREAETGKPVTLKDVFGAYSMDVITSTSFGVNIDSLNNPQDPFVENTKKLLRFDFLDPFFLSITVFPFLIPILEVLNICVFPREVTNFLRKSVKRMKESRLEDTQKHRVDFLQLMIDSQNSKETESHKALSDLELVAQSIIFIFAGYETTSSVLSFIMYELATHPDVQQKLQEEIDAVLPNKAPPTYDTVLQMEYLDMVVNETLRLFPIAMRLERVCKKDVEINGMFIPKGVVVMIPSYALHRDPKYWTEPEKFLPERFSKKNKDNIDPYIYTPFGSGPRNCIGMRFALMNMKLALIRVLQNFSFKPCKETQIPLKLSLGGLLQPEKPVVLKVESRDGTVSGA
# Chain of Cytochrome P450 2D6 (P10635 whole entry): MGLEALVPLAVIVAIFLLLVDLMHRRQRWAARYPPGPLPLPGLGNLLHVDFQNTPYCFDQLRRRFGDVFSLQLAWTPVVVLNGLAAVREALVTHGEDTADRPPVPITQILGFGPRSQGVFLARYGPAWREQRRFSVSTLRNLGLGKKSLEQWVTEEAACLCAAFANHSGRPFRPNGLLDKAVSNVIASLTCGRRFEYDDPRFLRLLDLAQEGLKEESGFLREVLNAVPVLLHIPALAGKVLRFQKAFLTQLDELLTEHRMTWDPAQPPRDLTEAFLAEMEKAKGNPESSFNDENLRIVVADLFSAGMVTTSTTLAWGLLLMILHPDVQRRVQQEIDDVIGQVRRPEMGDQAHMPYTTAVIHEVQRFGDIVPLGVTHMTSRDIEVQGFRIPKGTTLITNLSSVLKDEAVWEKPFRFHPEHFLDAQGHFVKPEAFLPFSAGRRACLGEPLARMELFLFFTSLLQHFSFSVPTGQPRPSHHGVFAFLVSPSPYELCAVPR
compound,measurement,setting,value
NC(=O)c1cc2cc(C3CC3)c(C(F)(F)F)nc2nc1N,Kd,[1],83 nM
same,MIC,[2],0.5 µg/mL
same,MIC,[3],1 µg/mL
same,MIC,[4],2 µg/mL
same,IC50,[5],400 nM
same,inhibition,[6],inactive
same,inhibition,[7],inactive
same,MIC,[8],0.125 µg/mL
same,MIC,[9],16 µg/mL
NC(=O)c1cc2cc(Cc3ccccc3)c(C(F)(F)F)nc2nc1N,Kd,[1],141 nM
same,MIC,[2],4 µg/mL
same,MIC,[3],> 16 µg/mL
same,MIC,[4],16 µg/mL
same,IC50,[5],800 nM
same,inhibition,[6],inactive
same,inhibition,[7],inactive
same,MIC,[8],0.125 µg/mL
same,MIC,[9],> 16 µg/mL
CN(CCO)c1c(Br)c(C(F)(F)F)nc2nc(N)c(C(N)=O)cc12,Kd,[1],57 nM
same,MIC,[2],4 µg/mL
same,MIC,[3],8 µg/mL
same,MIC,[4],> 16 µg/mL
same,IC50,[5],700 nM
same,inhibition,[6],inactive
same,inhibition,[7],inactive
same,MIC,[8],0.5 µg/mL
same,MIC,[9],8 µg/mL
NC(=O)c1cc2cc(CO)c(C(F)(F)F)nc2nc1N,Kd,[1],389 nM
same,MIC,[2],2 µg/mL
same,MIC,[3],> 16 µg/mL
same,MIC,[4],> 16 µg/mL
same,IC50,[5],500 nM
same,inhibition,[6],inactive
same,inhibition,[7],inactive
same,MIC,[8],2 µg/mL
same,MIC,[9],> 16 µg/mL
CC(C)(OCc1ccccc1)c1nc2nc(N)c(C(N)=O)cc2cc1Br,Kd,[1],4310 nM
same,MIC,[2],> 16 µg/mL
same,MIC,[3],> 16 µg/mL
same,MIC,[4],> 16 µg/mL
same,IC50,[5],> 5000 nM
same,inhibition,[6],inactive
same,inhibition,[7],inactive
same,MIC,[8],8 µg/mL
same,MIC,[9],> 16 µg/mL
NC(=O)c1cc2cc(Br)c(C(F)(F)F)nc2nc1N,MIC,[10],8 µg/mL
same,fAUC,[11],171 ng·h/mL
same,MIC,[12],> 32 µg/mL
same,MIC,[13],1 µg/mL
same,hepatocyte CLint,[14],1.8 µL/min/1e6 cells
same,AUC(0-t) at 24 h,[15],84500 ng·h/mL
same,fraction unbound,[16],0.046
same,MIC,[2],0.125 µg/mL
same,MIC,[17],> 32 µg/mL
same,Cmax,[18],7050 ng/mL
same,Cmax,[19],410 ng/mL
same,MIC,[3],1 µg/mL
same,MIC,[4],2 µg/mL
same,MIC,[20],8 µg/mL
same,IC50,[21],> 50000 nM
same,half-life,[22],2.3 h
same,MIC,[23],> 32 µg/mL
same,IC50,[5],300 nM
same,MIC,[24],1 µg/mL
same,MIC,[25],16 µg/mL
same,inhibition,[6],inactive
same,bioavailability,[26],80%
same,microsomal CLint,[27],20 µL/min/mg
same,MIC,[28],> 32 µg/mL
same,MIC,[29],8 µg/mL
same,IC50,[30],> 50000 nM
same,MIC,[31],2 µg/mL
same,MIC,[32],> 32 µg/mL
same,Ratio IC50,[33],2
same,fAUC,[34],21 ng·h/mL
same,AUC(0-inf),[35],150 ng·h/mL
same,inhibition,[7],inactive
same,MIC,[36],> 32 µg/mL
same,AUC(0-t) at 24 h,[37],1220 ng·h/mL
same,fraction unbound,[38],0.14
same,MIC,[39],0.5 µg/mL
same,Vd,[40],0.71 L/kg
same,half-life,[41],2.9 h
same,Activity,[42],Active
same,MIC,[8],0.063 µg/mL
same,clearance,[43],11 mL/min/kg
same,MIC,[9],2 µg/mL
same,IC50,[44],> 50000 nM
NC(=O)c1cc2c(N3CC(O)C3)c(Br)c(C(F)(F)F)nc2nc1N,Kd,[1],43 nM
same,MIC,[2],4 µg/mL
same,MIC,[3],16 µg/mL
same,MIC,[4],4 µg/mL
same,IC50,[5],500 nM
same,inhibition,[6],inactive
same,inhibition,[7],inactive
same,MIC,[8],0.125 µg/mL
same,MIC,[9],> 16 µg/mL
